The subject of one series is Pseudomonas aeruginosa. The series is described as follows: Antibacterial activity against extended spectrum beta-lactamase IMP-4 producing multidrug resistant Pseudomonas aeruginosa clinical isolates after 18 hrs by broth microdilution method. It counts as functional. In general terms: In broth dilution the organism is exposed to a series of concentrations in liquid medium.

In the next series the test system is Klebsiella pneumoniae. In words: Antibacterial activity against extended spectrum beta-lactamase KPC-2 producing multidrug resistant Klebsiella pneumoniae clinical isolates after 18 hrs by broth microdilution method. It is filed as functional.
In another series the test system is Acinetobacter baumannii. The series is described as follows: Antibacterial activity against extended spectrum beta-lactamase OXA-23 producing multidrug resistant Acinetobacter baumannii clinical isolates after 18 hrs by broth microdilution method. It is filed as functional.
For the next series, the system named is Plasma. The series is described as follows: Fraction unbound in human plasma at 10 uM after 4 hrs by LC-MS/MS based rapid equilibrium dialysis method. It counts as ADME, cell-free. In a few lines: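 Human plasma spiked at 10 μM was dialysed against buffer in a rapid equilibrium dialysis device for 4 h at 37 °C under 5% CO2 (n = 4). Both sides were quantified by LC–MS/MS. Fraction unbound was taken as the buffer concentration divided by the total plasma-side concentration.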
(In general: In equilibrium dialysis only unbound substance equilibrates across the membrane.)

The nature of series [1]: Drug degradation in human plasma at 10 uM after 4 hrs by LC-MS/MS analysis. It counts as ADME, cell-free. Particulars: read-out: Drug degradation. In short, it runs like this: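 Human plasma containing compound (10 μM, n = 4) was incubated for 4 h at 37 °C under 5% CO2. Concentrations at T0 and at 4 h were measured by LC–MS/MS, and degradation was expressed as a percentage relative to the T0 average.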

In a further series the test system is Escherichia coli. The series is described as follows: Antibacterial activity against extended spectrum beta-lactamases producing Escherichia coli clinical isolates after 18 hrs by broth microdilution method. It counts as functional.
Where [2] appears, read: Klebsiella pneumoniae, 18 h, read-out: MIC.

Values after ≈ are worked out from the molar mass of the structure shown. Some results are limits rather than exact numbers.

A word on the MIC: it is the least concentration at which growth counts as inhibited. Consider `CC(C)OCC(O/N=C(\C(=O)N[C@@H]1C(=O)N(OS(=O)(=O)O)C1(C)C)c1csc(N)n1)c1cc(=O)c(O)cn1O` (stereo partly drawn), for which the MIC against Pseudomonas aeruginosa fell in the range of 0.5 to 8 µg/mL (≈ 0.847 to 13.5 µM); in the series with Klebsiella pneumoniae (setting [2]), 0.25 to 64 µg/mL (≈ 0.423 to 108 µM); in the series on Acinetobacter baumannii it was 1 to 8 µg/mL (≈ 1.69 to 13.5 µM).
Turning to `CC(O/N=C(\C(=O)N[C@@H]1C(=O)N(OS(=O)(=O)O)C1(C)C)c1csc(N)n1)c1cc(=O)c(O)cn1O` (stereo partly drawn), the MIC was 0.25 to 8 µg/mL (≈ 0.469 to 15 µM) with Pseudomonas aeruginosa, 0.03 to 64 µg/mL against Klebsiella pneumoniae, 0.5 to 64 µg/mL (≈ 0.939 to 120 µM) against Acinetobacter baumannii and 0.06 to 0.25 µg/mL (≈ 0.113 to 0.469 µM) in the series with Escherichia coli. The Fu in the series with Plasma is 41%. Moreover, the metabolised at 4 h, 10 µM in series [1] was found to be 24%.
For `CC(=O)N(O)CCO/N=C(\C(=O)N[C@@H]1C(=O)N(OS(=O)(=O)O)C1(C)C)c1csc(N)n1`, the MIC against Pseudomonas aeruginosa is at least 64 µg/mL; with Klebsiella pneumoniae (setting [2]), 32 to 64 µg/mL (≈ 66.6 to 133 µM); against Acinetobacter baumannii, 16 to 64 µg/mL (≈ 33.3 to 133 µM); with Escherichia coli, 4 to 32 µg/mL (≈ 8.32 to 66.6 µM).
For `CC(C)[C@@H](O/N=C(\C(=O)N[C@@H]1C(=O)N(OS(=O)(=O)O)C1(C)C)c1nsc(N)n1)c1cc(=O)c(O)cn1O`, the MIC against Pseudomonas aeruginosa was 1 to 4 µg/mL (≈ 1.78 to 7.12 µM); in the series on Klebsiella pneumoniae (setting [2]), 0.5 to 2 µg/mL (≈ 0.89 to 3.56 µM); in the series on Acinetobacter baumannii, 0.5 to 64 µg/mL (≈ 0.89 to 114 µM); against Escherichia coli, 0.5 to 8 µg/mL (≈ 0.89 to 14.2 µM).
For the compound `CC1(C)[C@H](NC(=O)/C(=N\OC(c2cccs2)c2cc(=O)c(O)cn2O)c2csc(N)n2)C(=O)N1OS(=O)(=O)O` (stereo partly drawn), the MIC against Pseudomonas aeruginosa is 0.5 to 2 µg/mL (≈ 0.832 to 3.33 µM); with Klebsiella pneumoniae (setting [2]), 0.06 to 16 µg/mL (≈ 0.0999 to 26.6 µM); in the series with Acinetobacter baumannii, 0.5 to 2 µg/mL (≈ 0.832 to 3.33 µM).
Regarding `CC1(C)[C@H](NC(=O)/C(=N\OC(CO)c2cc(=O)c(O)cn2O)c2csc(N)n2)C(=O)N1OS(=O)(=O)O` (stereo partly drawn), the MIC in the series on Pseudomonas aeruginosa was 0.25 to 16 µg/mL (≈ 0.456 to 29.2 µM); with Klebsiella pneumoniae (setting [2]), 0.25 to 64 µg/mL (≈ 0.456 to 117 µM); with Acinetobacter baumannii, 0.5 to 2 µg/mL (≈ 0.912 to 3.65 µM); in the series on Escherichia coli it was 0.06 to 4 µg/mL (≈ 0.109 to 7.29 µM). The Fu in the series on Plasma turned out to be 59%. In addition, the metabolised at 4 h, 10 µM in series [1] is 50%.
For `CC(C)C(O/N=C(\C(=O)N[C@@H]1C(=O)N(OS(=O)(=O)O)C1(C)C)c1nsc(N)n1)c1cc(=O)c(O)cn1O` (stereo partly drawn), the MIC is 0.5 to 32 µg/mL (≈ 0.89 to 57 µM) in the series with Pseudomonas aeruginosa, 0.06 to 1 µg/mL (≈ 0.107 to 1.78 µM) in the series with Klebsiella pneumoniae (setting [2]), 0.5 to 4 µg/mL (≈ 0.89 to 7.12 µM) against Acinetobacter baumannii and 0.06 to 2 µg/mL (≈ 0.107 to 3.56 µM) against Escherichia coli. In the series with Plasma, the Fu came out at 28%. Besides, the metabolised at 4 h, 10 µM in series [1] stood at 11%.
With `Cn1nc(O)c(=O)nc1SCCO/N=C(\C(=O)N[C@@H]1C(=O)N(OS(=O)(=O)O)C1(C)C)c1csc(N)n1`, the MIC is 16 to 64 µg/mL (≈ 28.3 to 113 µM) in the series with Pseudomonas aeruginosa, 16 to 64 µg/mL (≈ 28.3 to 113 µM) with Klebsiella pneumoniae (setting [2]), 16 to 64 µg/mL (≈ 28.3 to 113 µM) against Acinetobacter baumannii and 1 to 8 µg/mL (≈ 1.77 to 14.2 µM) with Escherichia coli.
On to `CC(C)SCC(O/N=C(\C(=O)N[C@@H]1C(=O)N(OS(=O)(=O)O)C1(C)C)c1csc(N)n1)c1cc(=O)c(O)cn1O` (stereo partly drawn), for which the MIC against Pseudomonas aeruginosa was in the range of 0.25 to 4 µg/mL (≈ 0.412 to 6.59 µM); in the series on Klebsiella pneumoniae (setting [2]) it was 0.06 to 1 µg/mL (≈ 0.0989 to 1.65 µM); against Acinetobacter baumannii it was 0.25 to 2 µg/mL (≈ 0.412 to 3.3 µM). Further, the Fu in the series with Plasma came to 21%. In series [1], the metabolised at 4 h, 10 µM came out at 34%.
As for `Cc1cc(=O)c(O)cn1CCO/N=C(\C(=O)N[C@@H]1C(=O)N(OS(=O)(=O)O)C1(C)C)c1csc(N)n1`, the MIC in the series with Pseudomonas aeruginosa is 64 µg/mL (≈ 121 µM); with Klebsiella pneumoniae (setting [2]), 8 to 64 µg/mL (≈ 15.1 to 121 µM); against Acinetobacter baumannii, 8 to 64 µg/mL (≈ 15.1 to 121 µM); against Escherichia coli, 1 to 64 µg/mL (≈ 1.88 to 121 µM).
For the compound `CSC[C@H](O/N=C(\C(=O)N[C@@H]1C(=O)N(OS(=O)(=O)O)C1(C)C)c1csc(N)n1)c1cc(=O)c(O)cn1O`, the figures for the MIC against Pseudomonas aeruginosa, in the series with Klebsiella pneumoniae and in the series with Acinetobacter baumannii were 0.5 to 2 µg/mL (≈ 0.864 to 3.46 µM), above 0.06 to 64 µg/mL and 0.5 to 4 µg/mL (≈ 0.864 to 6.91 µM), respectively. In the series on Plasma, this compound came in with a Fu of 29%. In series [1], the metabolised at 4 h, 10 µM was 39%.
As to `COC(=O)C(O/N=C(\C(=O)N[C@@H]1C(=O)N(OS(=O)(=O)O)C1(C)C)c1csc(N)n1)c1cc(=O)c(O)cn1O` (stereo partly drawn), the MIC against Pseudomonas aeruginosa was 1 to 4 µg/mL (≈ 1.73 to 6.94 µM); in the series with Klebsiella pneumoniae (setting [2]) it was 0.25 to 2 µg/mL (≈ 0.434 to 3.47 µM); in the series with Acinetobacter baumannii, 0.5 to 1 µg/mL (≈ 0.867 to 1.73 µM); against Escherichia coli, 0.25 to 1 µg/mL (≈ 0.434 to 1.73 µM). For the same compound, the Fu in the series with Plasma was determined as 61%. In series [1], the metabolised at 4 h, 10 µM came to 66%.
Regarding `CC(O/N=C(\C(=O)N[C@@H]1C(=O)N(OS(=O)(=O)O)C1(C)C)c1nsc(N)n1)c1cc(=O)c(O)cn1O` (stereo partly drawn), the MIC in the series with Pseudomonas aeruginosa was 0.5 to 64 µg/mL (≈ 0.937 to 120 µM); in the series on Klebsiella pneumoniae (setting [2]), 0.25 to 64 µg/mL (≈ 0.469 to 120 µM); against Acinetobacter baumannii, 2 to 64 µg/mL (≈ 3.75 to 120 µM). The compound further yielded a Fu in the series with Plasma of 37%. Besides, in series [1], the metabolised at 4 h, 10 µM was 13%.
As for `C=CC(O/N=C(\C(=O)N[C@@H]1C(=O)N(OS(=O)(=O)O)C1(C)C)c1csc(N)n1)c1cc(=O)c(O)cn1O` (stereo partly drawn), the values for the MIC against Pseudomonas aeruginosa, with Klebsiella pneumoniae and in the series on Acinetobacter baumannii were 0.5 to 2 µg/mL (≈ 0.918 to 3.67 µM), above 0.03 to 64 µg/mL and 0.25 to 2 µg/mL (≈ 0.459 to 3.67 µM), respectively.
With `CO/N=C(\C(=O)N[C@@H]1C(=O)N2C(C(=O)[O-])=CCS[C@H]12)c1csc(N)n1.[Na+]` [CEFTIZOXIME SODIUM], the MIC in the series with Pseudomonas aeruginosa was above 64 µg/mL; with Klebsiella pneumoniae (setting [2]) it was 32 to 64 µg/mL; with Acinetobacter baumannii, 32 to 64 µg/mL; against Escherichia coli, 0.5 to 2 µg/mL.
